Data taken from ChEMBL document CHEMBL1142195, “A novel nonnucleoside analogue that inhibits human immunodeficiency virus type 1 isolates resistant to current nonnucleoside reverse transcriptase inhibitors” (Antimicrob Agents Chemother, 2007).
Activity calls are given as the source filed them. The calls are words filed in the database; no cut-off is given here.

Key:
[1] = system: Human immunodeficiency virus 1; assay: Antiviral activity against HIV1 isolate with RT 103N, 108I, 238T mutation relative to wild type; type: functional
[2] = system: Human immunodeficiency virus 1; assay: Antiviral activity against HIV1 isolate with RT 108I, 181C, 190A mutation relative to wild type; type: functional
Outline: (§1)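 Mutant RT clones built in pNL4-3.Luc.R−E− reporter, VSV-G-pseudotyped, single-round infection of HeLa-JC53 cells (15,000/well, MOI 0.03) with 1:4 serial compound dilutions in DMEM (phenol red-free), 2% FBS, 0.2% final DMSO; 48 h at 37°C, 5% CO2; luciferase chemiluminescence read-out. Fold change in EC50 relative to wild-type virus; mean of two tests.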

[3] = system: Human immunodeficiency virus 1; assay: Antiviral activity against HIV1 isolate with RT 98G, 103N, 181C mutation relative to wild type; type: functional; outline: as §1
[4] = system: Human immunodeficiency virus 1; assay: Antiviral activity against HIV1 isolate with RT 98G, 181C mutation relative to wild type; type: functional; outline: as §1
[5] = system: Human immunodeficiency virus 1; assay: Antiviral activity against HIV1 isolate with RT 103R, 179D mutation relative to wild type; type: functional; outline: as §1
[6] = system: Human immunodeficiency virus 1; assay: Antiviral activity against HIV1 isolate with RT 106L, 188L mutation relative to wild type; type: functional; outline: as §1
[7] = system: Human immunodeficiency virus 1; assay: Antiviral activity against HIV1 isolate with RT 106I, 188L mutation relative to wild type; type: functional; outline: as §1
[8] = system: Human immunodeficiency virus 1; assay: Antiviral activity against HIV1 isolate with RT 101E, 108I, 181C, 190A mutation relative to wild type; type: functional
[9] = system: Human immunodeficiency virus 1; assay: Antiviral activity against HIV1 isolate with RT 106I mutation relative to wild type; type: functional; outline: as §1
[10] = system: Human immunodeficiency virus 1; assay: Antiviral activity against HIV1 isolate with RT 101E, 190A mutation relative to wild type; type: functional
[11] = system: Human immunodeficiency virus 1; assay: Antiviral activity against HIV1 isolate with RT 106A, F227L mutation relative to wild type; type: functional; outline: as §1
[12] = system: Human immunodeficiency virus 1; assay: Antiviral activity against HIV1 isolate with RT 101P, 190A mutation relative to wild type; type: functional
[13] = system: Human immunodeficiency virus 1; assay: Antiviral activity against HIV1 isolate with RT 103N, 108I, 181C, 190A mutation relative to wild type; type: functional
[14] = system: Human immunodeficiency virus 1; assay: Antiviral activity against HIV1 isolate with RT 179T mutation relative to wild type; type: functional; outline: as §1
[15] = system: Human immunodeficiency virus 1; assay: Antiviral activity against HIV1 isolate with RT 101E, 190S mutation relative to wild type; type: functional
[16] = system: Human immunodeficiency virus 1; assay: Antiviral activity against HIV1 isolate with RT 101H mutation relative to wild type; type: functional
[17] = system: Human immunodeficiency virus 1; assay: Antiviral activity against HIV1 isolate with RT 103N, 225H mutation relative to wild type; type: functional; outline: as §1
[18] = system: Human immunodeficiency virus 1; assay: Antiviral activity against HIV1 isolate with RT 100I, 103N mutation relative to wild type; type: functional
[19] = system: Human immunodeficiency virus 1; assay: Antiviral activity against HIV1 isolate with RT 181C mutation relative to wild type; type: functional; outline: as §1
[20] = system: Human immunodeficiency virus 1; assay: Antiviral activity against HIV1 isolate with RT 101Q, 103N mutation relative to wild type; type: functional
[21] = system: Human immunodeficiency virus 1; assay: Antiviral activity against HIV1 isolate with RT 98G, 103N, 108I mutation relative to wild type; type: functional; outline: as §1
[22] = system: Human immunodeficiency virus 1; assay: Antiviral activity against HIV1 isolate with RT 101Q, 103R mutation relative to wild type; type: functional
[23] = system: Human immunodeficiency virus 1; assay: Antiviral activity against HIV1 isolate with RT 103Q mutation relative to wild type; type: functional; outline: as §1
[24] = system: Human immunodeficiency virus 1; assay: Antiviral activity against HIV1 isolate with RT 108I, 181C mutation relative to wild type; type: functional; outline: as §1
[25] = system: Human immunodeficiency virus 1; assay: Antiviral activity against HIV1 isolate with RT 101Q, 181C, 190A mutation relative to wild type; type: functional
[26] = system: Human immunodeficiency virus 1; assay: Antiviral activity against HIV1 isolate with RT 179E mutation relative to wild type; type: functional; outline: as §1
[27] = system: Human immunodeficiency virus 1; assay: Antiviral activity against HIV1 isolate with RT 188H mutation relative to wild type; type: functional; outline: as §1
[28] = system: Human immunodeficiency virus 1; assay: Antiviral activity against HIV1 isolate with RT 181C, 190A mutation relative to wild type; type: functional; outline: as §1
[29] = system: Human immunodeficiency virus 1; assay: Antiviral activity against HIV1 isolate with RT 238T mutation relative to wild type; type: functional; outline: as §1
[30] = system: Human immunodeficiency virus 1; assay: Antiviral activity against HIV1 isolate with RT 103N, 238T mutation relative to wild type; type: functional; outline: as §1
[31] = system: Human immunodeficiency virus 1; assay: Antiviral activity against HIV1 isolate with RT 190S mutation relative to wild type; type: functional; outline: as §1
[32] = system: Human immunodeficiency virus 1; assay: Antiviral activity against HIV1 isolate with RT 101E mutation relative to wild type; type: functional
[33] = system: Human immunodeficiency virus 1; assay: Antiviral activity against HIV1 isolate with RT 103N, 188L mutation relative to wild type; type: functional
[34] = system: Human immunodeficiency virus 1; assay: Antiviral activity against HIV1 isolate with RT 103N, 181C, 190A mutation relative to wild type; type: functional
[35] = system: Human immunodeficiency virus 1; assay: Antiviral activity against HIV1 isolate with RT 103N, 190S mutation relative to wild type; type: functional; outline: as §1
[36] = system: Human immunodeficiency virus 1; assay: Antiviral activity against HIV1 isolate with RT 106A, 190A mutation relative to wild type; type: functional; outline: as §1
[37] = system: Human immunodeficiency virus 1; assay: Antiviral activity against HIV1 isolate with RT 103N, 181C mutation relative to wild type; type: functional
[38] = system: Human immunodeficiency virus 1; assay: Antiviral activity against HIV1 NL4-3 in Hela-JC53 cells in the presence of 10% human serum after 48 hrs; type: functional, organism-based; settings: Human immunodeficiency virus 1, NL4-3, Hela-JC53, 48 h
Outline: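 HeLa-JC53 cells (1.5 × 10^4) infected with VSV-G-pseudotyped NL4-3.Luci.R−E− reporter virus at MOI 0.03, with 1:4 serial compound dilutions. Heat-inactivated human serum added to final 0–50% on a basal 2% FBS medium. Incubated 48 h at 37°C in 5% CO2. Luciferase read-out; EC50 by nonlinear regression.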

[39] = system: Human immunodeficiency virus 1; assay: Antiviral activity against HIV1 isolate with RT A98G mutation; type: functional, organism-based
Outline: (§2)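 VSV-G-pseudotyped pNL4-3.Luc.R−E− molecular clones carrying the RT mutations, single-round infection of HeLa-JC53 cells (15,000/well) at MOI 0.03. Compounds serially diluted 1:4 in DMSO then in phenol red-free DMEM with 2% FBS, final DMSO 0.2%. Incubated 48 h at 37°C, 5% CO2. Luciferase read-out by chemiluminescence gives the EC50. Fold change is relative to wt virus, mean of two tests.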

[40] = system: Human immunodeficiency virus 1; assay: Antiviral activity against HIV1 isolate with RT K101E mutant; type: functional, organism-based; outline: as §2
Hepatitis C virus = assay: Inhibition of hepatitis C virus replication; type: functional, organism-based; settings: Hepacivirus hominis
[41] = Half life in dog at 10 mg/kg, iv; type: ADME, organism-based, Canis lupus familiaris; design: dose 10 mg/kg, route intravenous; settings: in vivo
[42] = system: Human immunodeficiency virus 1; assay: Antiviral activity against HIV1 isolate with RT K103N-F227L mutation; type: functional, organism-based; outline: as §2
[43] = Cmax in dog at 20 mg/kg, po; type: ADME, organism-based, Canis lupus familiaris; design: dose 20 mg/kg, route oral; settings: in vivo
[44] = system: Human immunodeficiency virus 1; assay: Antiviral activity against HIV1 isolate with RT V106I, Y181C, F227L, T369I mutation in Hela-JC-53 cells; type: functional
[45] = system: Human immunodeficiency virus 1; assay: Antiviral activity against HIV1 isolate with RT K103N-G190A mutation; type: functional, organism-based; outline: as §2
[46] = system: Human immunodeficiency virus 1; assay: Antiviral activity against HIV1 isolate with RT K103N-V108I-A98G mutation; type: functional, organism-based; outline: as §2

SMILES: Cc1ccnc2c1NC(=O)c1cccnc1N2C1CC1 [NEVIRAPINE]
- Fold change [1]: >100
- Fold change [2]: >100
- Fold change [3]: >100
- Fold change [4]: >100
- Fold change [5]: 1.3
- Fold change [6]: >100
- Fold change [7]: >100
- Fold change [8]: >100
- Fold change [9]: 1.1
- Fold change [10]: >100
- Fold change [11]: >100
- Fold change [12]: >100
- Fold change [13]: >100
- Fold change [14]: 0.5
- Fold change [15]: >100
- Fold change [16]: 12
- Fold change [17]: >100
- Fold change [18]: 42
- Fold change [19]: >100
- Fold change [20]: >100
- Fold change [21]: >100
- Fold change [22]: 1.3
- Fold change [23]: 1
- Fold change [24]: >100
- Fold change [25]: >100
- Fold change [26]: 1.9
- Fold change [27]: >100
- Fold change [28]: >100
- Fold change [29]: 100
- Fold change [30]: >100
- Fold change [31]: >100
- Fold change [32]: 42
- Fold change [33]: >100
- Fold change [34]: >100
- Fold change [35]: >100
- Fold change [36]: >100
- Fold change [37]: >100

SMILES: NS(=O)(=O)c1ccc(NC(=O)CSc2nnc(Br)n2-c2ccc(C3CC3)c3ccccc23)c(Cl)c1
- Fold change [1]: 2.5
- Fold change [2]: >100
- Fold change [3]: 4.2
- Fold change [4]: 11
- Fold change [5]: 0.3
- EC50 [38]: 3.9 nM
- Fold change [6]: >100
- Fold change [7]: 62
- Fold change [8]: >100
- Fold change [9]: 0.9
- Fold change [10]: 83
- Fold change [11]: >100
- Fold change [12]: 92
- EC50 [39]: 0.3 nM
- EC50 [40]: 0.26 nM
- Fold change [13]: >100
- Fold change [14]: 1.3
- Fold change [15]: 16
- Fold change [16]: 2.5
- Activity (Hepatitis C virus): inactive
- Fold change [17]: 1.6
- half-life [41]: 2.89 h
- Fold change [18]: 0.9
- Fold change [19]: 10
- Fold change [20]: 5.2
- EC50 [42]: 0.08 nM
- Fold change [21]: 2.2
- Fold change [22]: 0.6
- Cmax [43]: 1980 ng/mL
- Fold change [23]: 1.4
- Fold change [44]: 111.9
- Fold change [24]: 14
- Fold change [25]: >100
- Fold change [26]: 2.4
- Fold change [27]: 1.6
- Fold change [28]: >100
- EC50 [45]: 0.32 nM
- Fold change [29]: 2.2
- Fold change [30]: 0.6
- Fold change [31]: 3.9
- Fold change [32]: 11
- EC50 [46]: 0.24 nM
- Fold change [33]: 3.9
- Fold change [34]: >100
- Fold change [35]: 18
- Fold change [36]: >100
- Fold change [37]: 10
